Results reported in ChEMBL document CHEMBL1137922, “Synthesis and activity of novel analogs of hemiasterlin as inhibitors of tubulin polymerization: modification of the A segment” (Bioorg Med Chem Lett, 2004).
Active and inactive are the calls of the source. The rule behind the calls is not given here.

Tests used:
Bos taurus [1] = species on record: Bos taurus; test: Percent inhibition of bovine microtubule-assisted protein (MAP) rich tubulin polymerisation at concentration of 0.3 uM; (result for 2); format: functional
How it was run: (§1)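 Bovine MAP-rich tubulin (final 1.5 mg/mL) was prepared in cold PEM buffer (80 mM NaPIPES pH 6.9, 1 mM MgCl2, 1 mM EGTA) with 1 mM GTP and spun at 12,000g for 10 min at 4 C. It was added to duplicate compound wells (final 0.3 µM); controls held 0.3% DMSO. A340 was read every minute for 60 min at 24 C.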

KB85 (Homo sapiens) = test: Concentration required to kill human epidermoid KB85 cell lines containing moderate levels of P-glycoprotein after 3 days of continuous exposure; settings: KB85, 72 h
Bos taurus [2] = species on record: Bos taurus; test: Percent inhibition of bovine microtubule-assisted protein (MAP) rich tubulin polymerisation at concentration of 0.3 uM; format: functional; how it was run: as §1
KB 3-1 = test: Concentration required to kill human epidermoid KB-3-1 cell lines containing very low levels of P-glycoprotein after 3 days of continuous exposure; format: functional, cell-based; settings: KB 3-1, 72 h
How it was run: (§2)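 KB-3-1, KB85 and KBV1 cells were plated at densities set to reach 60–90% confluence at analysis. Compounds were serially diluted in medium as 2× stocks and added in duplicate. After 3 days of incubation, cell survival was read by SRB assay and reported as IC50.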

KB = test: Concentration required to kill human epidermoid KBV1 cell lines containing very high levels of P-glycoprotein after 3 days of continuous exposure; format: functional, cell-based; settings: 72 h; how it was run: as §2
Mus musculus [3] = species on record: Mus musculus; test: Effect at 1.5 mpk against DLD1 cell line expressing P-glycoprotein transporter in athymic mice; Active; format: functional, organism-based; settings: DLD-1
Mus musculus [4] = species on record: Mus musculus; test: Effect at 1.5 mpk against MX1W cell line expressing P-glycoprotein transporter in athymic mice; Active; format: functional, organism-based
Mus musculus [5] = test: Minimum tolerated dose against Lox melanoma human xenograft models in athymic mice; format: functional
Mus musculus [6] = species on record: Mus musculus; test: Effect at 1.5 mpk against HCT-15 cell line expressing P-glycoprotein transporter in athymic mice; Active; format: functional, organism-based
Mus musculus [7] = test: Minimum effective dose against Lox melanoma human xenograft models in athymic mice; format: functional
How it was run: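 Lox melanoma cells (1.5–7 × 10^6) were injected sc into athymic mice. At 80–100 mg tumour mass, animals were randomised into groups of 5 or 10 and dosed iv in saline. Tumour length and width were measured weekly, with mass = (L·W²)/2. Relative tumour growth and %T/C were calculated.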

Mus musculus [8] = species on record: Mus musculus; test: Effect at 4 mpk against DLD1 cell line expressing P-glycoprotein transporter in athymic mice; Active; format: functional, organism-based; settings: DLD-1
Mus musculus [9] = species on record: Mus musculus; test: Effect at 3 mpk against MX1W cell line expressing P-glycoprotein transporter in athymic mice; Active; format: functional, organism-based
Mus musculus [10] = species on record: Mus musculus; test: Effect at 3 mpk against HCT-15 cell line expressing P-glycoprotein transporter in athymic mice; inactive; format: functional, organism-based
Mus musculus [11] = species on record: Mus musculus; test: Effect at 1.6 mpk against DLD1 cell line expressing P-glycoprotein transporter in athymic mice; Active; format: functional, organism-based; settings: DLD-1
Mus musculus [12] = species on record: Mus musculus; test: Effect at 1.6 mpk against HCT-15 cell line expressing P-glycoprotein transporter in athymic mice; Active; format: functional, organism-based
Mus musculus [13] = species on record: Mus musculus; test: Effect at 1.6 mpk against MX1W cell line expressing P-glycoprotein transporter in athymic mice; Active; format: functional, organism-based
Mus musculus [14] = species on record: Mus musculus; test: Effect at 2 mpk against HCT-15 cell line expressing P-glycoprotein transporter in athymic mice; Active; format: functional, organism-based
Mus musculus [15] = species on record: Mus musculus; test: Effect at 2 mpk against MX1W cell line expressing P-glycoprotein transporter in athymic mice; Active; format: functional, organism-based
Mus musculus [16] = species on record: Mus musculus; test: Effect at 2 mpk against DLD1 cell line expressing P-glycoprotein transporter in athymic mice; Active; format: functional, organism-based; settings: DLD-1

SMILES	Inhibition (Bos taurus [1])	IC50 (KB85 (Homo sapiens))	Inhibition (Bos taurus [2])	IC50 (KB 3-1)	IC50 (KB)	other results
CCOC(=O)/C(C)=C/[C@H](C(C)C)N(C)C(=O)[C@@H](NC(=O)[C@@H](NC)C(C)(C)c1cccc(C)c1)C(C)(C)C	94%	525 nM	58%	21.9 nM	2410 nM	–
CN[C@H](C(=O)N[C@H](C(=O)N(C)[C@H](/C=C(\C)C(=O)O)C(C)C)C(C)(C)C)C(C)(C)c1cccc(C)c1	89%	0.65 nM	90%	0.23 nM	19 nM	Effect (Mus musculus [3]): Active; Effect (Mus musculus [4]): Active; MTD (Mus musculus [5]): 1.5 mpk; Effect (Mus musculus [6]): Active; MED (Mus musculus [7]): <0.1 mpk
CN[C@H](C(=O)N[C@H](C(=O)N(C)[C@H](/C=C(\C)C(=O)O)C(C)C)C(C)(C)C)C(C)(C)c1ccc(C)cc1	94%	2.6 nM	95%	1.5 nM	55 nM	–
CN[C@H](C(=O)N[C@H](C(=O)N(C)[C@H](/C=C(\C)C(=O)O)C(C)C)C(C)(C)C)C(C)(C)c1cccc(-c2ccccc2)c1	84%	5.4 nM	86%	1.9 nM	149 nM	–
CN[C@H](C(=O)N[C@H](C(=O)N(C)[C@H](/C=C(\C)C(=O)O)C(C)C)C(C)(C)C)C(C)(C)c1cccc(Br)c1	84%	4.1 nM	90%	1.8 nM	148 nM	Effect (Mus musculus [8]): Active; MTD (Mus musculus [5]): 4 mpk; MED (Mus musculus [7]): 1 mpk
CN[C@H](C(=O)N[C@H](C(=O)N(C)[C@H](/C=C(\C)C(=O)O)C(C)C)C(C)(C)C)C(C)(C)c1cccc(Cl)c1	88%	3.2 nM	91%	1.14 nM	91 nM	Effect (Mus musculus [9]): Active; MTD (Mus musculus [5]): 3 mpk; Effect (Mus musculus [10]): inactive; MED (Mus musculus [7]): 0.3 mpk
CN[C@H](C(=O)N[C@H](C(=O)N(C)[C@H](/C=C(\C)C(=O)O)C(C)C)C(C)(C)C)C(C)(C)c1cccc(C(C)=O)c1	87%	5.8 nM	93%	1.9 nM	370 nM	–
CN[C@H](C(=O)N[C@H](C(=O)N(C)[C@H](/C=C(\C)C(=O)O)C(C)C)C(C)(C)C)C(C)(C)c1cccs1	88%	3.9 nM	92%	2 nM	162 nM	MTD (Mus musculus [5]): >5 mpk; MED (Mus musculus [7]): 1 mpk
CN[C@H](C(=O)N[C@H](C(=O)N(C)[C@H](/C=C(\C)C(=O)O)C(C)C)C(C)(C)C)C(C)(C)c1cc(C)cc(C)c1	88%	1.23 nM	85%	0.55 nM	44 nM	–
CN[C@H](C(=O)N[C@H](C(=O)N(C)[C@H](/C=C(\C)C(=O)O)C(C)C)C(C)(C)C)C(C)(C)c1cccc(C(F)(F)F)c1	96%	1.7 nM	98%	0.65 nM	42.7 nM	MTD (Mus musculus [5]): >5 mpk; MED (Mus musculus [7]): 1 mpk
CN[C@H](C(=O)N[C@H](C(=O)N(C)[C@H](/C=C(\C)C(=O)O)C(C)C)C(C)(C)C)C(C)(C)c1ccc(Cl)cc1	96%	1.7 nM	95%	0.56 nM	53 nM	–
CN[C@H](C(=O)N[C@H](C(=O)N(C)[C@H](/C=C(\C)C(=O)O)C(C)C)C(C)(C)C)C(C)(C)c1cc(C(F)(F)F)cc(C(F)(F)F)c1	93%	19 nM	60%	17 nM	457 nM	–
CCOC(=O)/C(C)=C/[C@H](C(C)C)N(C)C(=O)[C@@H](NC(=O)[C@H](NC)C(C)(C)c1cccc(C)c1)C(C)(C)C	94%	1700 nM	26%	263 nM	3000 nM	–
CN[C@H](C(=O)N[C@H](C(=O)N(C)[C@H](/C=C(\C)C(=O)O)C(C)C)C(C)(C)C)C(C)(C)c1cc(F)cc(F)c1	84%	16.2 nM	90%	6.2 nM	457 nM	–
CN[C@H](C(=O)N[C@H](C(=O)N(C)[C@H](/C=C(\C)C(=O)O)C(C)C)C(C)(C)C)C(C)(C)c1ccccc1 [TALTOBULIN]	–	2.4 nM	91%	1 nM	81 nM	Effect (Mus musculus [11]): Active; Effect (Mus musculus [12]): Active; Effect (Mus musculus [13]): Active
CN[C@@H](C(=O)N[C@H](C(=O)N(C)[C@H](/C=C(\C)C(=O)O)C(C)C)C(C)(C)C)C(C)(C)c1cccc(C)c1	89%	19.9 nM	88%	7.9 nM	446 nM	–
CN[C@H](C(=O)N[C@H](C(=O)N(C)[C@H](/C=C(\C)C(=O)O)C(C)C)C(C)(C)C)C(C)(C)c1ccsc1	96%	6.6 nM	88%	2.1 nM	724 nM	–
CCOC(=O)/C(C)=C/[C@H](C(C)C)N(C)C(=O)[C@@H](NC(=O)[C@@H](NC)C(C)(C)c1ccc(C)c(C)c1)C(C)(C)C	92%	24 nM	49%	9.1 nM	191 nM	Effect (Mus musculus [14]): Active; Effect (Mus musculus [15]): Active; Effect (Mus musculus [16]): Active; MTD (Mus musculus [5]): >2 mpk; MED (Mus musculus [7]): 0.5 mpk
C=Cc1cccc(C(C)(C)[C@H](NC)C(=O)N[C@H](C(=O)N(C)[C@H](/C=C(\C)C(=O)O)C(C)C)C(C)(C)C)c1	90%	2 nM	88%	0.86 nM	130 nM	–
CN[C@@H](C(=O)N[C@H](C(=O)N(C)[C@H](/C=C(\C)C(=O)O)C(C)C)C(C)(C)C)C(C)(C)c1ccc(C)cc1	94%	27.5 nM	95%	17 nM	1070 nM	–
CCc1cccc(C(C)(C)[C@H](NC)C(=O)N[C@H](C(=O)N(C)[C@H](/C=C(\C)C(=O)O)C(C)C)C(C)(C)C)c1	90%	1.8 nM	88%	0.79 nM	62 nM	–
CN[C@H](C(=O)N[C@H](C(=O)N(C)[C@H](/C=C(\C)C(=O)O)C(C)C)C(C)(C)C)C(C)(C)c1cccc(F)c1	93%	1.8 nM	103%	1 nM	77 nM	–
